Measurements from ChEMBL document CHEMBL4393713, “Synthesis and biological evaluation of novel xanthine derivatives as potential apoptotic antitumor agents” (Eur J Med Chem, 2019).

System: PANC-1
Assay: Induction of apoptosis in human PANC1 cells assessed as proportion of early apoptotic cells measured after 24 hrs by annexin v propidium iodide staining based flow cytometric analysis
Type: functional
Conditions: not given

SMILES | Activity
Cn1c(=O)[nH]c2nc(SC/C(=N/O)c3ccc(Cl)cc3)[nH]c2c1=O | 6.11%

System: HT-29
Assay: Antiproliferative activity against human HT-29 cells assessed as inhibition of cell proliferation measured after 48 hrs by MTT assay
Type: functional, cell-based
Conditions: HT-29, 48 h
In short: (§1)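 Cells tested by MTT: pancreatic Panc-1, breast MCF-7, colon HT-29 and A-549. Doxorubicin run alongside as the reference compound.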

SMILES | IC50
CC(=O)c1ccc(NC(=O)CSc2nc3c([nH]2)c(=O)n(C)c(=O)n3C)cc1 | 6.4 µM
Cn1c(=O)c2[nH]c(SCC(=O)c3ccc(Br)cc3)nc2n(C)c1=O | 6.5 µM
Cn1c(=O)[nH]c2nc(SCC(=O)c3ccc(Br)cc3)[nH]c2c1=O | 11.5 µM
COc1ccc(C(=O)CSc2nc3[nH]c(=O)n(C)c(=O)c3[nH]2)cc1 | 6.7 µM
Cn1c(=O)[nH]c2nc(SCC(=O)c3ccccc3)[nH]c2c1=O | 11.1 µM
Cn1c(=O)c2[nH]c(SC/C(=N/O)c3ccc(Br)cc3)nc2n(C)c1=O | 1.7 µM

The next lines start with the values.

IC50 | SMILES
6.2 µM | C/C(=N/O)c1ccc(NC(=O)CSc2nc3[nH]c(=O)n(C)c(=O)c3[nH]2)cc1
3.1 µM | C/C(=N/O)c1ccc(NC(=O)CSc2nc3c([nH]2)c(=O)n(C)c(=O)n3C)cc1
6.9 µM | CC(=O)c1ccc(NC(=O)CSc2nc3[nH]c(=O)n(C)c(=O)c3[nH]2)cc1
1.8 µM | Cn1c(=O)[nH]c2nc(SC/C(=N/O)c3ccc(Cl)cc3)[nH]c2c1=O

System: PANC-1
Assay: Cell cycle arrest in human PANC1 cells assessed as accumulation at G2/M phase measured after 24 hrs by annexin v propidium iodide staining based flow cytometric analysis (reference value: 9.95 %)
Type: functional
Conditions: not given

SMILES | Activity
Cn1c(=O)[nH]c2nc(SC/C(=N/O)c3ccc(Cl)cc3)[nH]c2c1=O | 34.36%

System: PANC-1
Assay: Induction of apoptosis in human PANC1 cells assessed as increase in caspase 8 level measured after 24 to 48 hrs relative to control
Type: functional
Conditions: not given
In short: (§2)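 Caspase-8, caspase-9 and cytochrome c levels in treated Panc-1 cells expressed as fold change relative to untreated control cells.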

SMILES | fold change (FC)
Cn1c(=O)[nH]c2nc(SC/C(=N/O)c3ccc(Cl)cc3)[nH]c2c1=O | 3.47

System: PANC-1
Assay: Antiproliferative activity against human PANC1 cells assessed as inhibition of cell proliferation measured after 48 hrs by MTT assay
Type: functional, cell-based
Conditions: PANC-1, 48 h
In short: as §1

SMILES | IC50
CC(=O)c1ccc(NC(=O)CSc2nc3c([nH]2)c(=O)n(C)c(=O)n3C)cc1 | 5.1 µM
Cn1c(=O)c2[nH]c(SCC(=O)c3ccc(Br)cc3)nc2n(C)c1=O | 7.4 µM
Cn1c(=O)[nH]c2nc(SCC(=O)c3ccc(Br)cc3)[nH]c2c1=O | 9.7 µM
COc1ccc(C(=O)CSc2nc3[nH]c(=O)n(C)c(=O)c3[nH]2)cc1 | 5.5 µM
Cn1c(=O)[nH]c2nc(SCC(=O)c3ccccc3)[nH]c2c1=O | 9.4 µM
Cn1c(=O)c2[nH]c(SC/C(=N/O)c3ccc(Br)cc3)nc2n(C)c1=O | 1.7 µM

Next, values leading:

IC50 | SMILES
7.7 µM | C/C(=N/O)c1ccc(NC(=O)CSc2nc3[nH]c(=O)n(C)c(=O)c3[nH]2)cc1
4.6 µM | C/C(=N/O)c1ccc(NC(=O)CSc2nc3c([nH]2)c(=O)n(C)c(=O)n3C)cc1
5.9 µM | CC(=O)c1ccc(NC(=O)CSc2nc3[nH]c(=O)n(C)c(=O)c3[nH]2)cc1
1.7 µM | Cn1c(=O)[nH]c2nc(SC/C(=N/O)c3ccc(Cl)cc3)[nH]c2c1=O

Biological target: Epidermal growth factor receptor (Homo sapiens, UniProt P00533)
Sequence (P00533 whole entry): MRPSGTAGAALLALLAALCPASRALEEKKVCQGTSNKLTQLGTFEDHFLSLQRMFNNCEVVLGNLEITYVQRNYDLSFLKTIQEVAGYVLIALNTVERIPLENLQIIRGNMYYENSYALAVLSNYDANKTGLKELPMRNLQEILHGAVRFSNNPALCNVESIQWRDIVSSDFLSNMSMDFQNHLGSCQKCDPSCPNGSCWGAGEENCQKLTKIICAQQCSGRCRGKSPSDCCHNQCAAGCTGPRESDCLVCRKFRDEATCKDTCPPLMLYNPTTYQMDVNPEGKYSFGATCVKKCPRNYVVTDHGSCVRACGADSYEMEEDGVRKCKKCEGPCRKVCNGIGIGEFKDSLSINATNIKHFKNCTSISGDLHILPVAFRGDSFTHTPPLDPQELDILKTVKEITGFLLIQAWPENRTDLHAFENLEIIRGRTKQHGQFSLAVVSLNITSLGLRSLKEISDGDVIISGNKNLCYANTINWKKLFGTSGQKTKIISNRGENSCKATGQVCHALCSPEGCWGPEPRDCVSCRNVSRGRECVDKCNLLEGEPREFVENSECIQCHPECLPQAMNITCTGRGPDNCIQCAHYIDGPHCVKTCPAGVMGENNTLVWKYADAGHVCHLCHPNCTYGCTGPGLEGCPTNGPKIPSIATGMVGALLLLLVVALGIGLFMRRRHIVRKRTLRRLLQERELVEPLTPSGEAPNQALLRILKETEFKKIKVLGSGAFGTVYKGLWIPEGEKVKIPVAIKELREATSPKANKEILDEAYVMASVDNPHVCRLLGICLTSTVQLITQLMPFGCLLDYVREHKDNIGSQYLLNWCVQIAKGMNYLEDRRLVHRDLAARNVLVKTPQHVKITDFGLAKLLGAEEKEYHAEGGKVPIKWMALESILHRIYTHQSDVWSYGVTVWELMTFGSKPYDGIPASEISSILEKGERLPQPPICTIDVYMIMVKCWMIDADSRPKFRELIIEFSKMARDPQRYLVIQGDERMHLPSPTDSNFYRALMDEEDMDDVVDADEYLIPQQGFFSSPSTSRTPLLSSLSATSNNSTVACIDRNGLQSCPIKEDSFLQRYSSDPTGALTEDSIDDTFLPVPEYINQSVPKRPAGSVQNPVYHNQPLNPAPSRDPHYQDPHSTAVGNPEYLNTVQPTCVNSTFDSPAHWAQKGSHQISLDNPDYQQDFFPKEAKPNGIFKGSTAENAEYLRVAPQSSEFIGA
Assay: Inhibition of human EGFR measured after 3 hrs by ELISA
Conditions: not given

IC50 | SMILES
0.45 µM | Cn1c(=O)c2[nH]c(SC/C(=N/O)c3ccc(Br)cc3)nc2n(C)c1=O
0.82 µM | Cn1c(=O)[nH]c2nc(SC/C(=N/O)c3ccc(Cl)cc3)[nH]c2c1=O

System: PANC-1
Assay: Induction of apoptosis in human PANC1 cells assessed as proportion of late apoptotic cells measured after 24 hrs by annexin v propidium iodide staining based flow cytometric analysis
Type: functional
Conditions: not given

SMILES | Activity
Cn1c(=O)[nH]c2nc(SC/C(=N/O)c3ccc(Cl)cc3)[nH]c2c1=O | 8.86%

System: A549
Assay: Antiproliferative activity against human A549 cells assessed as inhibition of cell proliferation measured after 48 hrs by MTT assay
Type: functional, cell-based
Conditions: A549, 48 h
In short: as §1

SMILES | IC50
CC(=O)c1ccc(NC(=O)CSc2nc3c([nH]2)c(=O)n(C)c(=O)n3C)cc1 | 6.9 µM
Cn1c(=O)c2[nH]c(SCC(=O)c3ccc(Br)cc3)nc2n(C)c1=O | 7.9 µM
Cn1c(=O)[nH]c2nc(SCC(=O)c3ccc(Br)cc3)[nH]c2c1=O | 11.9 µM
COc1ccc(C(=O)CSc2nc3[nH]c(=O)n(C)c(=O)c3[nH]2)cc1 | 6.1 µM
Cn1c(=O)[nH]c2nc(SCC(=O)c3ccccc3)[nH]c2c1=O | 11.9 µM
Cn1c(=O)c2[nH]c(SC/C(=N/O)c3ccc(Br)cc3)nc2n(C)c1=O | 1.8 µM

Further lines, results first:

IC50 | SMILES
7.3 µM | C/C(=N/O)c1ccc(NC(=O)CSc2nc3[nH]c(=O)n(C)c(=O)c3[nH]2)cc1
6.6 µM | C/C(=N/O)c1ccc(NC(=O)CSc2nc3c([nH]2)c(=O)n(C)c(=O)n3C)cc1
7.7 µM | CC(=O)c1ccc(NC(=O)CSc2nc3[nH]c(=O)n(C)c(=O)c3[nH]2)cc1
1.89 µM | Cn1c(=O)[nH]c2nc(SC/C(=N/O)c3ccc(Cl)cc3)[nH]c2c1=O

System: PANC-1
Assay: Induction of apoptosis in human PANC1 cells assessed as increase in BAX level by Sybr-green dye based RT-PCR analysis relative to control
Type: functional
Conditions: not given

SMILES | fold change (FC)
Cn1c(=O)[nH]c2nc(SC/C(=N/O)c3ccc(Cl)cc3)[nH]c2c1=O | 12.7

System: PANC-1
Assay: Induction of apoptosis in human PANC1 cells assessed as increase in caspase 3 level measured after 24 to 48 hrs relative to control
Type: functional
Conditions: not given
In short: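 Active caspase-3 protein in treated Panc-1 cells quantified as pg/mL. Reported as fold increase over untreated control cells, with doxorubicin as the reference drug.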

SMILES | fold change (FC)
Cn1c(=O)c2[nH]c(SC/C(=N/O)c3ccc(Br)cc3)nc2n(C)c1=O | 5.91
Cn1c(=O)[nH]c2nc(SC/C(=N/O)c3ccc(Cl)cc3)[nH]c2c1=O | 8.06

System: PANC-1
Assay: Induction of apoptosis in human PANC1 cells assessed as proportion of necrotic cells measured after 24 hrs by annexin v propidium iodide staining based flow cytometric analysis
Type: functional
Conditions: not given

SMILES | Activity
Cn1c(=O)[nH]c2nc(SC/C(=N/O)c3ccc(Cl)cc3)[nH]c2c1=O | 2.37%

System: PANC-1
Assay: Cell cycle arrest in human PANC1 cells assessed as accumulation at G0/G1 phase measured after 24 hrs by annexin v propidium iodide staining based flow cytometric analysis (reference value: 53.64%)
Type: functional
Conditions: not given

SMILES | Activity
Cn1c(=O)[nH]c2nc(SC/C(=N/O)c3ccc(Cl)cc3)[nH]c2c1=O | 35.08%

System: PANC-1
Assay: Induction of apoptosis in human PANC1 cells assessed as increase in caspase 9 level measured after 24 to 48 hrs relative to control
Type: functional
Conditions: not given
In short: as §2

SMILES | fold change (FC)
Cn1c(=O)[nH]c2nc(SC/C(=N/O)c3ccc(Cl)cc3)[nH]c2c1=O | 15.68

System: MCF7
Assay: Antiproliferative activity against human MCF7 cells assessed as inhibition of cell proliferation measured after 48 hrs by MTT assay
Type: functional, cell-based
Conditions: MCF7, 48 h
In short: as §1

SMILES | IC50
CC(=O)c1ccc(NC(=O)CSc2nc3c([nH]2)c(=O)n(C)c(=O)n3C)cc1 | 6.1 µM
Cn1c(=O)c2[nH]c(SCC(=O)c3ccc(Br)cc3)nc2n(C)c1=O | 7.6 µM
Cn1c(=O)[nH]c2nc(SCC(=O)c3ccc(Br)cc3)[nH]c2c1=O | 11.2 µM
COc1ccc(C(=O)CSc2nc3[nH]c(=O)n(C)c(=O)c3[nH]2)cc1 | 5.9 µM
Cn1c(=O)[nH]c2nc(SCC(=O)c3ccccc3)[nH]c2c1=O | 11.6 µM
Cn1c(=O)c2[nH]c(SC/C(=N/O)c3ccc(Br)cc3)nc2n(C)c1=O | 1.3 µM

Continued, values first:

IC50 | SMILES
9.1 µM | C/C(=N/O)c1ccc(NC(=O)CSc2nc3[nH]c(=O)n(C)c(=O)c3[nH]2)cc1
5.3 µM | C/C(=N/O)c1ccc(NC(=O)CSc2nc3c([nH]2)c(=O)n(C)c(=O)n3C)cc1
6.1 µM | CC(=O)c1ccc(NC(=O)CSc2nc3[nH]c(=O)n(C)c(=O)c3[nH]2)cc1
1.4 µM | Cn1c(=O)[nH]c2nc(SC/C(=N/O)c3ccc(Cl)cc3)[nH]c2c1=O

System: PANC-1
Assay: Cell cycle arrest in human PANC1 cells assessed as accumulation at pre G1 phase measured after 24 hrs by annexin v propidium iodide staining based flow cytometric analysis (reference value: 1.79%)
Type: functional
Conditions: not given

SMILES | Activity
Cn1c(=O)[nH]c2nc(SC/C(=N/O)c3ccc(Cl)cc3)[nH]c2c1=O | 17.34%

System: PANC-1
Assay: Induction of apoptosis in human PANC1 cells assessed as downregulation of Bcl-2 expression level by Sybr-green dye based RT-PCR analysis relative to control
Type: functional
Conditions: not given

SMILES | fold change (FC)
Cn1c(=O)[nH]c2nc(SC/C(=N/O)c3ccc(Cl)cc3)[nH]c2c1=O | 0.239

System: PANC-1
Assay: Induction of apoptosis in human PANC1 cells assessed as increase in cytochrome C level using TMB substrate measured after 24 hrs relative to control
Type: functional
Conditions: not given
In short: as §2

SMILES | fold change (FC)
Cn1c(=O)[nH]c2nc(SC/C(=N/O)c3ccc(Cl)cc3)[nH]c2c1=O | 10.2

System: not listed separately
Assay: Cytotoxicity against human MCF10A cells assessed as cell viability at 50 uM measured after 4 days by MTT assay relative to control
Type: cell-based, MCF-10A
Conditions: read-out: Activity

SMILES | viability at 96 h, 50 µM
C/C(=N/O)c1ccc(NC(=O)CSc2nc3[nH]c(=O)n(C)c(=O)c3[nH]2)cc1 | > 90%
CC(=O)c1ccc(NC(=O)CSc2nc3c([nH]2)c(=O)n(C)c(=O)n3C)cc1 | > 90%
Cn1c(=O)c2[nH]c(SCC(=O)c3ccc(Br)cc3)nc2n(C)c1=O | > 90%
Cn1c(=O)[nH]c2nc(SCC(=O)c3ccc(Br)cc3)[nH]c2c1=O | > 90%
C/C(=N/O)c1ccc(NC(=O)CSc2nc3c([nH]2)c(=O)n(C)c(=O)n3C)cc1 | > 90%
COc1ccc(C(=O)CSc2nc3[nH]c(=O)n(C)c(=O)c3[nH]2)cc1 | > 90%
Cn1c(=O)[nH]c2nc(SCC(=O)c3ccccc3)[nH]c2c1=O | > 90%
Cn1c(=O)c2[nH]c(SC/C(=N/O)c3ccc(Br)cc3)nc2n(C)c1=O | > 90%
CC(=O)c1ccc(NC(=O)CSc2nc3[nH]c(=O)n(C)c(=O)c3[nH]2)cc1 | > 90%
Cn1c(=O)[nH]c2nc(SC/C(=N/O)c3ccc(Cl)cc3)[nH]c2c1=O | > 90%
